{"data": "Experimental data pooled from the literature", "target": "Cannabinoid receptor 1 (CNR1, Homo sapiens, UniProt P21554)", "note": "Each line is one published result; the experiments were not run side by side."}
{"Structure (SMILES)": "CCOC(=O)C(CC)(CCCSCCOCCOCCOCCNC(=O)OC(C)(C)C)NC(=O)c1ccc(C2CC2)c(Cc2ccc(F)cc2)n1 (centres unmarked)", "effect on": "ligand displacement", "method": "radioligand", "notes": "cell membranes", "measurement": "Ki", "result": "589 nM"}
{"Structure (SMILES)": "O=C(c1ccc2c(c1)c1ccccc1n2CCN1CCOCC1)c1cc2ccccc2[nH]1", "effect on": "ligand displacement", "method": "radioligand", "notes": "cell membranes", "measurement": "Ki", "result": "1200 nM"}
{"Structure (SMILES)": "CCCCCn1nc(C(=O)N[C@H](C(N)=O)C(C)C)c2ccccc21", "effect on": "calcium signal", "mode": "agonist", "measurement": "EC50", "result": "3.63 nM"}
{"Structure (SMILES)": "CCOC(=O)[C@](CC)(CCC[S+]([O-])CCOCCOCCNC(=O)OC(C)(C)C)NC(=O)c1ccc(C2CC2)c(Cc2ccc(F)cc2)n1 (some centres unmarked)", "effect on": "ligand displacement", "method": "radioligand", "notes": "cell membranes", "measurement": "Ki", "result": "326 nM"}
{"Structure (SMILES)": "CCCCCc1cc(O)c2c(c1)OC(C)(C)[C@@H]1CC=C(C)[C@H](O)[C@@H]21", "effect on": "ligand displacement", "method": "radioligand", "notes": "cell membranes", "measurement": "Ki", "result": "31 nM"}
{"Structure (SMILES)": "CCOC(=O)C(CC)(CCCSCCOCCOCCOCCOCCNC(=O)OC(C)(C)C)NC(=O)c1ccc(C2CC2)c(Cc2ccc(F)cc2)n1 (centres unmarked)", "effect on": "ligand displacement", "method": "radioligand", "notes": "cell membranes", "measurement": "Ki", "result": "731 nM"}
{"Structure (SMILES)": "CCCCCn1cc(C(=O)C2C(C)(C)C2(C)C)c2ccccc21", "effect on": "GTPγS binding", "mode": "agonist", "method": "radiometric", "notes": "cell membranes", "measurement": "EC50", "result": "98 nM"}
{"Structure (SMILES)": "CCCc1cc(O)c2c(c1)OC(C)(C)[C@@H]1CCC(C)=C[C@@H]21", "effect on": "ligand displacement", "method": "radioligand", "notes": "cell membranes", "measurement": "Ki", "result": "22 nM"}
{"Structure (SMILES)": "Cc1c(C(=O)N2CCC(C(N)=O)(c3ccccc3)CC2)nn(-c2ccc(Cl)cc2Cl)c1-c1ccc(Cl)cc1", "effect on": "calcium signal", "mode": "antagonist", "measurement": "Kb", "result": "0.4 nM"}
{"Structure (SMILES)": "CCCCCc1cc(O)c(C/C=C(\\C)CCC=C(C)C)c(O)c1C(=O)O", "effect on": "ligand displacement", "method": "radioligand", "notes": "cell membranes", "measurement": "Ki", "result": "4530 nM"}
{"Structure (SMILES)": "CCCCC/C=C\\C/C=C\\C/C=C\\C/C=C\\CCCC(=O)N[C@H](C)CO", "effect on": "ligand displacement", "method": "radioligand", "notes": "cell membranes", "measurement": "Ki", "result": "19.8 nM"}
{"Structure (SMILES)": "CCOC(=O)C(CC)(CCCSCCOCCOCCNc1ccc([N+](=O)[O-])c2nonc12)NC(=O)c1ccc(C2CC2)c(Cc2ccc(F)cc2)n1 (racemic)", "effect on": "ligand displacement", "method": "radioligand", "notes": "cell membranes", "measurement": "Ki", "result": "383 nM"}
{"Structure (SMILES)": "CCCCCc1cc(O)c(C/C=C(\\C)CCC2OC2(C)C)c(O)c1 (centres unmarked)", "effect on": "ligand displacement", "method": "radioligand", "notes": "cell membranes", "measurement": "Ki", "result": "> 10000 nM"}
{"Structure (SMILES)": "N#Cc1c(Oc2cccc(OS(=O)(=O)CCCC(F)(F)F)c2)cccc1C(F)(F)F", "effect on": "calcium signal", "mode": "agonist", "measurement": "EC50", "result": "519 nM"}
